The source of these data is PubChem BioAssay.

Molecules are shown by their SMILES. Calls of active or inactive are those of the source.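 Rule for the calls, unless noted: active = fluorescence slope higher than the sample average by over 3 SD (cut at about -0.22 in these data, passing the limit was not always enough); inactive = the rest.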

Test [1] can be described thus: inhibitors of TNFa-induced NFkB p65 translocation, primary screen, imaging, HUVEC, MLSMR starter and 10KST1 sets (AID 438;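 active = inhibition above 20% together with a positive visual image hit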;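 note: compound added about 3h40 before a 20 min TNFalpha stimulation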;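 for inhibition: signal is the nuclear over cytoplasmic p65 intensity ratio per well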). As to conditions: HUVEC TNFa-induced p65 nuclear translocation; cell count: measured here: nuclei count (cytotoxicity indicator), at 2.08 µM; inhibition: at 2 µM, stronger effect = higher value, 0% TNFa-plus-vehicle, 100% no-TNFa wells.
Test [2] in a line: endothelial E-selectin expression blockers – imaging, HUVEC, immunofluorescence, MLSMR starter and 10KST1 sets, primary screen (AID 487;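 active = visually confirmed hit in the image check and inhibition above 20%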;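 for inhibition: signal is fraction of cell area covered by stained E-selectin grains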;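 for nuclei count: 100% = median nuclei count of all wells on the same plate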). As to conditions: HUVEC TNFalpha-induced E-selectin immunofluorescence imaging, at 2 µM; inhibition: stronger effect = higher value; nuclei count: measured here: cell number, toxicity.
The nature of test [3]: Primary imaging screen for DUSP6 inhibitors that restore phospho-Erk in transfected HeLa cells, chemical complementation (AID 609;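 active = compounds giving at least 50% inhibition in the cell-based MKP-3 phosphatase rescue imaging test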;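 for inhibition: phospho-Erk level distribution per well compared with pooled transfected vehicle control wells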). Particulars: HeLa MKP-3 transfected, phospho-Erk imaging KS statistic, at 10 µM, cells stimulated with TPA for 15 min.
Test [4] concerns the target Dual specificity protein phosphatase 6 (Homo sapiens) (UniProt Q16828). Described as above. As to conditions: HeLa MKP-3 transfected, phospho-Erk imaging KS statistic; at 10 µM; stronger effect = higher value; cells stimulated with TPA for 15 min.
The target in test [5] is Voltage-gated potassium channel subunit beta-2 (Rattus norvegicus) (UniProt P62483). The test is described as follows: inhibitors of rat Kvbeta2 reductase activity – biochemical, NADPH fluorescence, primary screen (AID 622).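 Note: slope of raw intensity against log time taken from 70 to 1610 s.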 As to conditions: recombinant KvBeta, 4-cyanobenzaldehyde reduction, at 10 µM, stronger effect = higher value.
The target is the same in test [6]. The experiment in a line: enhancers of rat Kvbeta2 NADPH turnover – biochemical, NADPH fluorescence, primary screen (AID 623;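 active = NADPH fluorescence slope more negative than the mean of all samples by about 3 SD, 99.7% confidence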;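 note: fluorescence intensity change per second fitted from 20 to 320 s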). Particulars: Recombinant KvBeta, NADPH fluorescence decrease slope, 10 min; at 10 µM; stronger effect = lower value.
The target in test [7] is Muscarinic acetylcholine receptor M4 (Homo sapiens) (UniProt P08173). The experiment in a line: M4-linked GIRK flux change, two-sided – cell-based, HEK293 M4/GIRK, thallium flux, BTC-AM, M4 allosteric agonist project, primary screen (AID 625;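 active = fluorescence slope after compound addition differing from the mean of all tested samples at 99.7% confidence, mostly higher but some lower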;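 note: thallium influx through GIRK channels coupled to M4 in HEK293 cells with BTC-AM dye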). As to conditions: at 10 µM, actives lie on both sides. In a few lines: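 System: HEK293 cells with M4 receptor and GIRK channels | Incubation: Cells overnight at 37 °C, BTC-AM loading 1 h, reads 2 min total | Technique: Kinetic BTC-AM fluorescence sampled at 1 Hz, 10 s pre-addition baseline | Measure: Post-addition slope, 15–24 s, of baseline-normalized fluorescence | Control set: Carbachol positive, DMSO negative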

The nature of test [8]: inhibitors of larval lipid processing in zebrafish, primary screen, whole organism, PED6 fluorescence, gall bladder and intestine (AID 686;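 active = a full or partial loss of lipid-probe fluorescence in the fish gall bladder, intestine or both, judged by eye; inactive = no fluorescence loss, or compound toxic to the fish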;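 note: larvae 5 to 7 days old with five fish per well; signal comes from phospholipase A2 cleavage of quenched PED6 carried via bile; overnight exposure to compound and PED6 before scoring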). As to conditions: Zebrafish larvae PED6 lipid processing, fluorescence scoring; screened at 20 µM (by protocol). In a few lines: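 Test system – live zebrafish larvae aged 5-7 days, whole organism · Buffer or medium – E3 fish medium · Reagent – quenched phospholipase substrate PED6, 100 nM final, ingested by larvae · Doses – 20 µM single dose · Incubation – overnight compound and PED6 incubation · Technique – visual fluorescence microscopy scoring of gall bladder, gut · Read-out basis – visual per-well fluorescence inhibition score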

A short description of test [9]: loss of swimming-algae plug formation – whole organism, Chlamydomonas reinhardtii, WT vs cilia-less mutant, absorbance, 96-well, primary screen (AID 463189;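 active = inhibition at or above 50% relative to wild type and mutant plate controls; inactive = inhibition below 50%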;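 note: 0% = wild type cc124 cells in DMSO and 100% = ciliumless bld1 mutant cells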). Particulars: Chlamydomonas reinhardtii gravitaxis, OD600 absorbance, 2 days; at 10 µM; stronger effect = higher value.
Setting [10] is: measured here: cell density z-score.
[11] abbreviates: measured here: nuclear c-Myc green intensity z-score.
Setting [12] is: measured here: nuclear pErk red intensity z-score, stronger effect = higher value.

Sequence of Dual specificity protein phosphatase 6 (Homo sapiens) (Q16828 whole entry, looked up): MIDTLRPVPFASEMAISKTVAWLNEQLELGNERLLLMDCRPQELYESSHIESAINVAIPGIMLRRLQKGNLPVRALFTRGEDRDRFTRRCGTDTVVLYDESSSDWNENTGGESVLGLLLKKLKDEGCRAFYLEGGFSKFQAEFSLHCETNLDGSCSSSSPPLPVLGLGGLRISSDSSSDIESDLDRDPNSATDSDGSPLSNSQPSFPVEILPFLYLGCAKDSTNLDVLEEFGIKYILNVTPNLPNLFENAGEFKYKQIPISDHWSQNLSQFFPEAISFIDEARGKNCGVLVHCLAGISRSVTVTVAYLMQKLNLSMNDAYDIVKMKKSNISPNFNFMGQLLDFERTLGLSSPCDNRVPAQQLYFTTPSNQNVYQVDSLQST
Sequence of Muscarinic acetylcholine receptor M4 (Homo sapiens) (P08173 whole entry, looked up): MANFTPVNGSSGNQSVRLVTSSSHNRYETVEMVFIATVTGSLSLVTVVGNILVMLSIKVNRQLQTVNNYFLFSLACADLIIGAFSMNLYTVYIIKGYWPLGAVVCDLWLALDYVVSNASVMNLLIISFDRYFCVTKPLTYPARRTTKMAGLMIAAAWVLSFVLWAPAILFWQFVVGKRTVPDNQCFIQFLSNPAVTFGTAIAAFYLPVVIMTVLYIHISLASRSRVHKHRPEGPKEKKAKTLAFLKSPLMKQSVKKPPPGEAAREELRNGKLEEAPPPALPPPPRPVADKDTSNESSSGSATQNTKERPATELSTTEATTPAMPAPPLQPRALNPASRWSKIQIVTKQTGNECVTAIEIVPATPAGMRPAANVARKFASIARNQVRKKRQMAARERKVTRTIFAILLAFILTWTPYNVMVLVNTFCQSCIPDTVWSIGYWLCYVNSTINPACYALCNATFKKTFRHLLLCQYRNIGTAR
Sequence of Voltage-gated potassium channel subunit beta-2 (Rattus norvegicus) (P62483 whole entry, looked up): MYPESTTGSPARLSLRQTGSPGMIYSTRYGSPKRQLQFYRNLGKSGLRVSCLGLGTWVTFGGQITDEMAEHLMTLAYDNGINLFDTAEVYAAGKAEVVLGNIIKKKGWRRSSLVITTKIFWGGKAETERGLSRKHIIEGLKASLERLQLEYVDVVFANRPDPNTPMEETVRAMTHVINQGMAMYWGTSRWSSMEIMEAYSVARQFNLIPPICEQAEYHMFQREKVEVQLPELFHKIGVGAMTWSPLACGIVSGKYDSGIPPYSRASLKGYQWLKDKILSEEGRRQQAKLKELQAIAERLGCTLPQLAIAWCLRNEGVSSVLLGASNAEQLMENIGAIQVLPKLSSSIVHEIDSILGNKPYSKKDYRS

As for `CCOC(=O)C1CCN(c2nc3ccccc3nc2C(C#N)C(=O)OC(C)COC)CC1` (stereo unspecified), the cell count in test [1] is 633. Also, the inhibition (commonly the drop in the measured response relative to a control, in per cent) in [1] was -11.6% (inactive); in test [2], -4.7% (inactive); in test [4], -5.81% (inactive); in test [9] it was 6.91% (inactive). In addition, in [2], the nuclei count is 160%. Moreover, the z-score in test [3] (setting [10]) is 0.378; in test [3] (setting [11]), -0.378; in [3] (setting [12]), -0.33. Moreover, the figures for the fluorescence slope in [5] and in test [7] were -0.488 (inactive) and 0.00472 (inactive), respectively. Also, the NADPH fluorescence slope in [6] is -8.1e-05 (inactive). Moreover, in test [8], the result was inactive.

For the compound `O=C(COc1ccc(Cl)cc1)Nc1ccccc1CO`, in test [1], the cell count worked out at 590. Besides, the inhibition in test [1] was -0.5% (inactive); in test [2] it was -9.8% (inactive); in [4] it was 5.42% (inactive); in [9], -8.26% (inactive). The same compound gave a nuclei count in test [2] of 120%. Besides, the z-score in test [3] (setting [10]) is 1.01; in test [3] (setting [11]) it was 0.534; in test [3] (setting [12]) it was -0.247. Further, the figures for the fluorescence slope in test [5] and in [7] were -0.435 (inactive) and 0.00526 (inactive), respectively. Also, the NADPH fluorescence slope in [6] is -0.000143 (inactive). Further, in test [8], the compound was called inactive.

Take `COCCCn1c2nc3ccccc3nc2c2c(=O)n(-c3ccccc3OC)c(C)nc21`: in [1], the cell count turned out to be 671. Further, the inhibition in test [1] is -8.6% (inactive); in [2] it was -13.5% (inactive); in [4], 9.07% (inactive); in [9], 4.04% (inactive). In [2], this compound yielded a nuclei count of 185%. The z-score is 0.714 in [3] (setting [10]), -0.748 in test [3] (setting [11]) and 0.0802 in [3] (setting [12]). Besides, the fluorescence slope is -0.442 (inactive) in [5] and 0.0072 (inactive) in [7]. Also, the NADPH fluorescence slope in test [6] is -3.7e-05 (inactive). The compound was classed as inactive in test [8].

For `CCN(CC)CCN1C(=O)C(O)=C(C(=O)c2cc3ccccc3o2)C1c1cccnc1` (stereo unspecified), the cell count in test [1] worked out at 423. The inhibition was -6.8% (inactive) in [1], 14.8% (inactive) in test [2], 3.56% (inactive) in test [4] and -8.96% (inactive) in test [9]. Further, in test [2], the nuclei count stood at 163%. The z-score in test [3] (setting [10]) was -0.472; in test [3] (setting [11]), -0.722; in [3] (setting [12]), -0.061. Moreover, the fluorescence slope in test [5] is -0.431 (inactive); in test [7] it was 0.00445 (inactive). For the same compound, the NADPH fluorescence slope in test [6] was -0.000135 (inactive). For the same compound, in [8], the call was inactive.

Take `CC(=O)NCC(=O)OCN1C(=O)c2ccccc2C1=O`: the cell count in test [1] turned out to be 520. For the same compound, the inhibition was -8.8% (inactive) in test [1], -105% (inactive) in test [2], 15.9% (inactive) in test [4] and 20% (inactive) in [9]. This compound returned a nuclei count in test [2] of 154%. In addition, the z-score in test [3] (setting [10]) is 0.466; in test [3] (setting [11]), -1.64; in [3] (setting [12]) it was -0.405. Moreover, the fluorescence slope in test [5] is -0.376 (inactive); in test [7], 0.00573 (inactive). For the same compound, the NADPH fluorescence slope in test [6] is 7.5e-06 (inactive). Besides, in test [8], the outcome was inactive.

For the compound `C=CCOn1c(=O)c(-c2ccc(OC)cc2)[n+]([O-])c2ccccc21`, the cell count in [1] was found to be 586. For the same compound, the inhibition is -10.1% (inactive) in test [1], -77.9% (inactive) in [2], 13.9% (inactive) in test [4] and 19.7% (inactive) in test [9]. The nuclei count in [2] is 148%. Besides, the z-score was 0.271 in [3] (setting [10]), 0.00215 in test [3] (setting [11]) and -0.813 in test [3] (setting [12]). Also, the fluorescence slope is -0.416 (inactive) in test [5] and 0.00502 (inactive) in test [7]. For the same compound, the NADPH fluorescence slope in test [6] was -5.2e-05 (inactive). The result in test [8] was inactive.

For `Cc1cc(C)n(CC(=O)c2ccccc2)c(=O)c1C#N`, the cell count in [1] came out at 470. The inhibition in [1] is -3.8% (inactive); in test [2] it was -112% (inactive); in test [4], -3.95% (inactive); in test [9] it was -1.97% (inactive). The same compound registered a nuclei count in test [2] of 157%. For the same compound, the z-score was -1.09 in test [3] (setting [10]), 0.551 in test [3] (setting [11]) and 0.941 in [3] (setting [12]). The fluorescence slope in [5] was -0.432 (inactive); in [7] it was 0.0047 (inactive). Further, in test [6], the NADPH fluorescence slope is -4.1e-05 (inactive). The call in [8] was inactive.
